Screening data: PubChem BioAssay, several laboratories
L major viab = Leishmania major promastigote growth inhibition | Leishmania major promastigotes, resazurin fluorescence viability | inhibition, % at 10 µM | 200,000 compounds, 9% hits | AID 1063; in the data active means inhibition above about 50%;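 further: promastigotes grown with compound for 44 hours at 28 °C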
bCat nuc transl = modulators of beta-catenin nuclear translocation | HeLa beta-catenin nuclear translocation, immunofluorescence imaging | nuclear translocation activity, % at 5 µM | 190,000 compounds, 0.3% hits;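 active means nuclear translocation activity above 50% at 5 µM, with a well cell count of 50 or more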;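 further: per-cell ratio of nuclear to cytoplasmic median beta-catenin stain intensity; plate controls were DMSO negative control for no effect and GSK-3 inhibitor IX positive control for full effect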
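System: HeLa cells, endogenous beta-catenin; compound dosing: 5 µM primary single dose, 0.1% DMSO, 0.02–20 µM confirmation series; incubation: 24 h compound exposure at 37°C, 5% CO2; signal: beta-catenin immunofluorescence imaging with DAPI; evaluation: % activation, nuclear-to-cytoplasmic median beta-catenin signal ratio per cell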
MT stabilizer = microtubule stabilizers in HeLa cells. HeLa tubulin immunostaining HCS, 24 h; share of cells brighter than vehicle mean+2SD. % tubulin-high responders, % at 10 µM. 200,000 compounds, 0.83% hits. AID 2205;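 active means plate Z-score above 3 for both tubulin-high and condensed-nucleus cell shares, with cell loss under 80%, at 10 µM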;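 further: anti alpha tubulin signal scored within the nucleus-defined area of each cell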
Dynein cargo inh = dynein cargo transport inhibition; 3617.4 mouse cells, GR-EGFP nuclear translocation imaging; test concentration mostly 20 µM; stimulated with dexamethasone, 1 µM; stronger effect = lower value; z-score, hits read low; 220,000 compounds, 0.47% hits;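 active means plate z-score of nuclear minus cytoplasmic receptor signal below a set negative limit, without overly bright fluorescence or cell loss, cut at about -3.5 in these data, passing the limit was not always enough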;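 further: z-score of nuclear minus cytoplasmic ring GR-EGFP intensity difference per well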
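Also added – dexamethasone, 1.0 µM final · Buffer or medium – tet-free, stripped-serum medium · Schedule – induction 48 h, compound 1 h, agonist 30 min · Detection – formaldehyde fixation, Hoechst nuclear stain, 10x automated fluorescence imaging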
HSV replic up = increases HSV replication in cells; HSV replication augmentation in cells, fold increase; maximum fold increase; 220,000 compounds, 0.005% hits; AID 1956; in the data active means maximum fold increase above about 1.5; tested in PC3 cells
Numbers without * were called inactive. The list is not random: actives were taken first. Their share in the collection is about 8.9%.

COc1cccc(C2=NOC(C(=O)NCc3cccs3)C2)c1 (centres undefined) was read as L major viab -4.3, bCat nuc transl 97.8*, MT stabilizer 21.9*, Dynein cargo inh 1.45 and HSV replic up inactive.
Screening Cc1ccc(CSc2nccc(-c3c(C)nc4ccccn34)n2)cc1 returned bCat nuc transl 55.4*, Dynein cargo inh 0.445 and HSV replic up inactive.
Screening O=C1CC(C(F)(F)C(F)(F)C(F)(F)F)=Nc2ccccc2N1 returned L major viab -2.8, bCat nuc transl 6.9, MT stabilizer 2.4, Dynein cargo inh 0.462 and HSV replic up inactive.
`Clc1ccc2c(N/N=C/c3cccnc3)ccnc2c1` gave L major viab 100.3*, bCat nuc transl -0.5, MT stabilizer 9.7, Dynein cargo inh -0.606 and HSV replic up inactive.
For O=c1c2cc(N3CCOCC3)ccc2[nH]c(=S)n1Cc1ccc(Cl)cc1 the results were L major viab 7.9, MT stabilizer 1.9, Dynein cargo inh 0.0874 and HSV replic up inactive.
For COC(=O)c1ccccc1NC(=O)CN1CCN(C(=O)c2ccco2)CC1 the results were L major viab -3.3, bCat nuc transl -8.6, MT stabilizer 2.1, Dynein cargo inh 1.47 and HSV replic up inactive.
For Cc1ccc(NC(=O)CN(C)C(=O)COc2c(Cl)cc(Cl)c3ccc(C)nc23)cc1 the results were L major viab 2.5, bCat nuc transl -2.5, MT stabilizer 3.0, Dynein cargo inh -0.061 and HSV replic up inactive.
CCCOc1ccc(CSC2=NCCN2)cc1[N+](=O)[O-] was read as L major viab 56.6*, bCat nuc transl -2.9, MT stabilizer 3.3 and Dynein cargo inh -0.706.
For Cc1oc(-c2ccc(Cl)cc2)nc1CN1CCCC(C(=O)NCc2cccnc2)C1 (centres undefined) the results were L major viab -2.7, bCat nuc transl -0.9, MT stabilizer 5.5, Dynein cargo inh 0.138 and HSV replic up inactive.
CC(C)c1ccccc1OCCNC(=O)c1cccnc1 was read as L major viab 0.0, bCat nuc transl -2.3, MT stabilizer 2.1, Dynein cargo inh 0.0939 and HSV replic up inactive.
For O=C(NN=C(Cc1ccccc1)Cc1ccccc1)c1ccccc1F the results were L major viab 64.2*, bCat nuc transl -1.4, MT stabilizer 3.1, Dynein cargo inh -0.337 and HSV replic up inactive.
`Cc1ccc(C)c(C(=O)CSc2n[nH]c(-c3ccncc3)n2)c1` gave L major viab 10.2, bCat nuc transl 0.3, MT stabilizer 3.8, Dynein cargo inh -1.42 and HSV replic up inactive.
`O=C(O)c1ccccc1C(=O)NCCc1ccc(Cl)cc1` gave L major viab 1.5, bCat nuc transl -0.8, MT stabilizer 2.7, Dynein cargo inh 0.616 and HSV replic up inactive.
`O=C(COC(=O)c1ccc([N+](=O)[O-])o1)Nc1cccc(S(=O)(=O)N2CCCCC2)c1` gave L major viab -9.0, bCat nuc transl -2.3, MT stabilizer 3.9, Dynein cargo inh -1.27 and HSV replic up inactive.
For CCn1c(=N)c(C(N)=O)cc2c(=O)n3cccc(C)c3nc21 the results were L major viab 99.8*, MT stabilizer 3.3 and Dynein cargo inh -0.391.
For S=C(Nc1ccc(Oc2ccccc2)cc1)NC1CCCCCC1 the results were L major viab 15.7, bCat nuc transl -0.7, MT stabilizer 2.8, Dynein cargo inh -0.397 and HSV replic up inactive.
Screening O=C(COc1ccccc1-c1ccccc1)N/N=C/c1ccncc1 returned L major viab 10.1, bCat nuc transl 1.2, MT stabilizer 3.5, Dynein cargo inh -0.0125 and HSV replic up inactive.
`CC1(C)C2CCC1(C)C(OCC[N+](C)(C)CC(=O)OC1CCCCC1)C2` (centres undefined) gave L major viab 99.7*, bCat nuc transl -1.6, MT stabilizer 3.7, Dynein cargo inh 0.637 and HSV replic up inactive.
For Cc1ccc(-c2ccc(/C=N/NC(N)=S)o2)cc1 the results were bCat nuc transl -0.1, Dynein cargo inh 0.329 and HSV replic up inactive.
Cc1ccccc1Cn1nnc(-c2ccc(C(=O)O)cc2)n1 was read as L major viab 1.1, bCat nuc transl 0.6, MT stabilizer 6.8, Dynein cargo inh 0.69 and HSV replic up inactive.
`CC(Oc1ccccc1Cl)C(=O)N(Cc1ccco1)C1CCS(=O)(=O)C1` (centres undefined) gave L major viab -6.1, bCat nuc transl -1.0, MT stabilizer 1.6, Dynein cargo inh 0.187 and HSV replic up inactive.
Cc1cc(OCCCn2ccnc2)cc(C)c1Cl was read as L major viab 89.2*, bCat nuc transl 2.5, MT stabilizer 4.7, Dynein cargo inh -0.636 and HSV replic up inactive.
`CCN(CC)Cc1ccccc1Sc1ccccc1` gave L major viab 94.4*, bCat nuc transl -3.0, MT stabilizer 2.8, Dynein cargo inh -0.328 and HSV replic up inactive.
For CS(=O)(=O)n1nc(-c2ccc(Cl)cc2)nc1N the results were L major viab -3.9, bCat nuc transl -2.2, MT stabilizer 1.8, Dynein cargo inh -0.126 and HSV replic up inactive.
For Cn1nc([N+](=O)[O-])c(C(C#N)c2ccccn2)c(Cl)c1=O (centres undefined) the results were L major viab 100.3*, bCat nuc transl -3.0, MT stabilizer 7.3, Dynein cargo inh -5.88* and HSV replic up inactive.
CN(C)c1ccc(C(=O)c2ccc(N(C)C)c3ccccc23)cc1 was read as L major viab 19.2, bCat nuc transl 39.1, MT stabilizer 11.9 and Dynein cargo inh -0.283.
Screening Cc1cc(C)n(C(=O)c2c([N+](=O)[O-])cnn2C)n1 returned L major viab -3.8, bCat nuc transl 2.3, MT stabilizer 3.5, Dynein cargo inh 1.78 and HSV replic up inactive.
For O=C(N/N=C/c1ccc[nH]1)c1cc(-c2cccs2)nc2ccccc12 the results were L major viab 26.3, bCat nuc transl 0.1, MT stabilizer 4.1, Dynein cargo inh -0.636 and HSV replic up inactive.
`CCOC(=O)C1(CCCc2ccccc2)CCN(Cc2nccn2CC)CC1` gave L major viab 74.6*, bCat nuc transl -0.2, MT stabilizer 2.5, Dynein cargo inh 1.52 and HSV replic up inactive.
`CCc1ccc(/C=C(\C)C(=O)c2c(C)cc(C)[nH]c2=O)cc1` gave L major viab 13.5, bCat nuc transl -0.5, MT stabilizer 3.4, Dynein cargo inh 1.06 and HSV replic up inactive.
Screening CCN1CCN(C(=O)CCc2nc3ccccc3n2-c2ccccc2)CC1 returned L major viab 57.5*, MT stabilizer 2.7, Dynein cargo inh 0.649 and HSV replic up inactive.
Screening Cc1cc2nc(-c3ccc(NC(=O)C(C)C)cc3)oc2cc1C returned L major viab 90.2*, bCat nuc transl 0.1, MT stabilizer 0.4 and Dynein cargo inh -0.31.
